Results as given in publication PMC7818638 (ACS Omega, 2021).
≈ marks a conversion by molar mass, not a printed value.

Experiments:
HepG2 = test: Antiproliferative; format: cell-based; conditions: Homo sapiens, HepG2, read-out: HepG2 IC50 ± SD
Procedure, shortened: (§1)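 Test compounds are screened by MTT assay against human hepatoblastoma HepG2 cells and murine BALB/3T3 fibroblasts, with doxorubicin as the reference drug. Dose–response curves are plotted from the results. IC50 is taken as the concentration needed to kill half the cell population. Values are the mean of three independent experiments.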

[1] = test system: BALB/3T3 (murine fibroblast); test: Cytotoxicity toward normal cell line BALB/3T3, MTT assay; format: cell-based; conditions: for toxicity on the normal cell line (BALAB/3T3): statement in words; for IC50: Mus musculus, BALB/3T3, read-out: BALAB/3T3 IC50 ± SD
Procedure, shortened: as §1

Compound	IC50 (HepG2)	toxicity on the normal cell line (BALAB/3T3) [1]	IC50 [1]
COc1cccc2c1C(=O)c1c(O)c3c(c(O)c1C2=O)C[C@@](O)(C(=O)CO)C[C@@H]3O[C@H]1C[C@H](N)[C@H](O)[C@H](C)O1 [doxorubicin, reference compound]	3.56 ± 0.46 µg/mL (≈ 6.55 µM)		
Cc1c(-c2cc(-c3ccccc3)c(C#N)c(N)n2)nnn1-c1ccc(Br)cc1 [Compound 3, 2-Amino-6-(1-(4-bromophenyl)-5-methyl-1H-1,2,3-triazol-4-yl)-4-phenylnicotinonitrile]	17.2 ± 0.83 µg/mL (≈ 40 µM)		
CCOC(=O)c1c(-c2cn(-c3ccccc3)nc2-c2nnn(-c3cccc([N+](=O)[O-])c3)c2C)cc(-c2nnn(-c3ccc(Br)cc3)c2C)nc1N [Compound 14, Ethyl 2-Amino-6-(1-(4-bromophenyl)-5-methyl-1H-1,2,3-triazol-4-yl)-4-(3-(5-methyl-1-(3-nitrophenyl)-1H-1,2,3-triazol-4-yl)-1-phenyl-1H-pyrazol-4-yl)nicotinate]	9.54 ± 0.05 µg/mL (≈ 12.8 µM)		
Cc1c(-c2cc(-c3cn(-c4ccccc4)nc3-c3nnn(-c4ccc(Br)cc4)c3C)c(C#N)c(N)n2)nnn1-c1ccc(Br)cc1 [Compound 6, 2-Amino-6-(1-(4-bromophenyl)-5-methyl-1H-1,2,3-triazol-4-yl)-4-(3-(1-(4-bromophenyl)-5-methyl-1H-1,2,3-triazol-4-yl)-1-phenyl-1H-pyrazol-4-yl)nicotinonitrile]	0.64 ± 0.14 µg/mL (≈ 0.873 µM)	no toxicity	
CCOC(=O)c1c(-c2ccco2)cc(-c2nnn(-c3ccc(Br)cc3)c2C)nc1N [Compound 16, Ethyl 2-Amino-6-(1-(4-bromophenyl)-5-methyl-1H-1,2,3-triazol-4-yl)-4-(furan-2-yl)nicotinate]	13.24 ± 0.12 µg/mL (≈ 28.3 µM)		
CCOC(=O)c1c(-c2ccc(OC)cc2)cc(-c2nnn(-c3ccc(Br)cc3)c2C)nc1N [Compound 11, Ethyl 2-Amino-6-(1-(4-bromophenyl)-5-methyl-1H-1,2,3-triazol-4-yl)-4-(4-methoxyphenyl)nicotinate]	16.7 ± 0.83 µg/mL (≈ 32.8 µM)		
Cc1c(-c2cc(-c3cn(-c4ccccc4)nc3-c3nnn(-c4cccc([N+](=O)[O-])c4)c3C)c(C#N)c(N)n2)nnn1-c1ccc(Br)cc1 [Compound 7, 2-Amino-6-(1-(4-bromophenyl)-5-methyl-1H-1,2,3-triazol-4-yl)-4-(3-(5-methyl-1-(3-nitrophenyl)-1H-1,2,3-triazol-4-yl)-1-phenyl-1H-pyrazol-4-yl)nicotinonitrile]	1.08 ± 0.94 µg/mL (≈ 1.54 µM)	no toxicity	
CCOC(=O)c1c(-c2ccccc2)cc(-c2nnn(-c3ccc(Br)cc3)c2C)nc1N [Compound 10, Ethyl 2-Amino-6-(1-(4-bromophenyl)-5-methyl-1H-1,2,3-triazol-4-yl)-4-phenylnicotinate]	23.2 ± 0.45 µg/mL (≈ 48.6 µM)		76.72 ± 0.24 µg/mL (≈ 160 µM)
COc1cc(-c2cc(-c3nnn(-c4ccc(Br)cc4)c3C)nc(N)c2C#N)ccc1O [Compound 8, 2-Amino-6-(1-(4-bromophenyl)-5-methyl-1H-1,2,3-triazol-4-yl)-4-(4-hydroxy-3-methoxyphenyl)nicotinonitrile]	9.65 ± 0.37 µg/mL (≈ 20.2 µM)		
CCOC(=O)c1c(-c2cn(-c3ccccc3)nc2-c2nnn(-c3ccc(Br)cc3)c2C)cc(-c2nnn(-c3ccc(Br)cc3)c2C)nc1N [Compound 13, Ethyl 2-Amino-6-(1-(4-bromophenyl)-5-methyl-1H-1,2,3-triazol-4-yl)-4-(3-(1-(4-bromophenyl)-5-methyl-1H-1,2,3-triazol-4-yl)-1-phenyl-1H-pyrazol-4-yl)nicotinate]	6.24 ± 0.71 µg/mL (≈ 8 µM)		61.24 ± 0.21 µg/mL (≈ 78.5 µM)
CCOC(=O)c1c(-c2ccc(O)c(OC)c2)cc(-c2nnn(-c3ccc(Br)cc3)c2C)nc1N [Compound 15, Ethyl 2-Amino-6-(1-(4-bromophenyl)-5-methyl-1H-1,2,3-triazol-4-yl)-4-(4-hydroxy-3-methoxyphenyl)nicotinate]	11.3 ± 0.95 µg/mL (≈ 21.6 µM)		18.3 ± 1.81 µg/mL (≈ 35 µM)
Cc1c(-c2cc(-c3ccco3)c(C#N)c(N)n2)nnn1-c1ccc(Br)cc1 [Compound 9, 2-Amino-6-(1-(4-bromophenyl)-5-methyl-1H-1,2,3-triazol-4-yl)-4-(furan-2-yl)nicotinonitrile]	11.15 ± 0.01 µg/mL (≈ 26.5 µM)		
